# Test results from ChEMBL document CHEMBL3112403, “Design, synthesis and evaluation of second generation MurF inhibitors based on a cyanothiophene scaffold” (Eur J Med Chem, 2014).
# pIC50: −log10 of the molar value. Active and inactive are the calls of the source. The rule behind the calls is not given here.
# How the values were obtained:
# Staphylococcus aureus [1] = assay: Antibacterial activity against Staphylococcus aureus SH1000 assessed as decrease in membrane integrity at 4 times MIC by BacLight assay; format: functional, organism-based
# Outline: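 Membrane damage was measured with the BacLight assay in cells exposed to compound at 4 × MIC and compared with a drug-free control.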
# Escherichia coli [2] = assay: Antibacterial activity against Escherichia coli ES100 harboring tolC deletion mutant assessed as growth inhibition by broth microdilution method; format: functional
# Outline: (§1)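 MIC by broth microdilution in Mueller-Hinton broth following CLSI guidelines. ES100 is the tolC derivative of AB734, and SM1411 is the acrAB derivative of 1411; both are efflux-deficient E. coli strains. Growth inhibition was read as the minimum inhibitory concentration.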
# [3] = biological target: T1, UDP-N-acetylmuramoyl-tripeptide--D-alanyl-D-alanine ligase (Streptococcus pneumoniae, UniProt Q9ZHC3); assay: Inhibition of Streptococcus pneumoniae MurF ligase using D-Ala-D-Ala as substrate after 15 mins by malachite green assay
# T1 sequence (Q9ZHC3 whole entry): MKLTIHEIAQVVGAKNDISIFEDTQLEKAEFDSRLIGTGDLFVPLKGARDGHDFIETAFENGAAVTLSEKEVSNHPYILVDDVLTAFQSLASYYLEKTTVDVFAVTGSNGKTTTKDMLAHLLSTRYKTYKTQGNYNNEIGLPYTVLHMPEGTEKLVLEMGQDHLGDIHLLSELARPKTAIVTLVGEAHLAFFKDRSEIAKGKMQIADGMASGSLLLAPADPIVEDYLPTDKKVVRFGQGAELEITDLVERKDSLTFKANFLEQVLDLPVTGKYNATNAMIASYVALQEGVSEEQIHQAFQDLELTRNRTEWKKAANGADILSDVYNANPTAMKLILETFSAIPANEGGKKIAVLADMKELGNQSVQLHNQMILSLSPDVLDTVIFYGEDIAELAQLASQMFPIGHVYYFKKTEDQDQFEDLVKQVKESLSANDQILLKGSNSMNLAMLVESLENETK
# Outline: (§2)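 Purified S. pneumoniae MurF in 50 mM Hepes pH 8.0 with 50 mM MgCl2, 0.005% Triton X-114, 100 µM D-Ala-D-Ala, 50 µM UMtri-L-Lys and 250 µM ATP, with 5% DMSO final. After 15 min at 37 °C, Biomol reagent was added and absorbance read at 650 nm, in duplicate. RA was taken against a 5% DMSO control. IC50 was the 50% RA point from seven concentrations.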
# Escherichia coli [4] = assay: Antibacterial activity against Escherichia coli 1411 assessed as growth inhibition by broth microdilution method in presence of polymyxin B nonapeptide; format: functional
# Outline: (§3)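 Broth microdilution MIC in Mueller-Hinton broth per CLSI, run with 4 µg/mL polymyxin B nonapeptide to permeabilize the outer membrane.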
# Escherichia coli [5] = assay: Antibacterial activity against Escherichia coli SM1411 harboring acrAB deletion mutant assessed as growth inhibition by broth microdilution method; format: functional; outline: as §1
# Escherichia coli [6] = assay: Antibacterial activity against Escherichia coli AB734 assessed as growth inhibition by broth microdilution method in presence of polymyxin B nonapeptide; format: functional; outline: as §3
# [7] = Inhibition of Escherichia coli MurF ligase using D-Ala-D-Ala as substrate after 15 mins by malachite green assay
# Outline: (§4)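 After 15 min at 37 °C, Biomol reagent was added and phosphate read at 650 nm, in duplicate. RA was taken relative to a 5% DMSO control. IC50 was taken as the concentration giving 50% RA, from seven concentrations.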
# Escherichia coli [8] = assay: Antibacterial activity against Escherichia coli AB734 assessed as growth inhibition by broth microdilution method; format: functional
# Outline: (§5)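 MICs by broth microdilution in Mueller-Hinton broth following CLSI guidelines.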
# Escherichia coli [9] = assay: Antibacterial activity against Escherichia coli 1411 assessed as growth inhibition by broth microdilution method; format: functional; outline: as §5
# Staphylococcus aureus [10] = assay: Antibacterial activity against Staphylococcus aureus SH1000 assessed as growth inhibition by broth microdilution method; format: functional; outline: as §5
# Escherichia coli [11] = assay: Inhibition of […] MurF ligase using D-Ala-D-Ala as substrate assessed as residual activity at 100 uM after 15 mins by malachite green assay; outline: as §4
# [12] = biological target: T2, UDP-N-acetylmuramoyl-tripeptide--D-alanyl-D-alanine ligase (Streptococcus pneumoniae) (UniProt Q9ZHC3); assay: Inhibition of Streptococcus pneumoniae MurF ligase using D-Ala-D-Ala as substrate assessed as residual activity at 100 uM after 15 mins by malachite green assay; outline: as §2
# T2 sequence (whole entry): T1 sequence (Q9ZHC3 whole entry)
# Escherichia coli [13] = assay: Inhibition of […] MurF ligase using D-Ala-D-Ala as substrate assessed as residual activity at 250 uM after 15 mins by malachite green assay; outline: as §4
# [14] = biological target: T2, UDP-N-acetylmuramoyl-tripeptide--D-alanyl-D-alanine ligase (Streptococcus pneumoniae); assay: Inhibition of Streptococcus pneumoniae MurF ligase using D-Ala-D-Ala as substrate assessed as residual activity at 250 uM after 15 mins by malachite green assay; outline: as §2
Compound,Activity (Staphylococcus aureus [1]),MIC (Escherichia coli [2]) [µg/mL],pIC50 [3],MIC (Escherichia coli [4]) [µg/mL],MIC (Escherichia coli [5]) [µg/mL],MIC (Escherichia coli [6]) [µg/mL],pIC50 [7],MIC (Escherichia coli [8]) [µg/mL],MIC (Escherichia coli [9]) [µg/mL],MIC (Staphylococcus aureus [10]) [µg/mL],Activity (Escherichia coli [11]) [%],Activity [12] [%],Activity (Escherichia coli [13]) [%],Activity [14] [%]
N#Cc1c(NC(=O)c2cc(OCCNC(=N)N)ccc2Cl)sc2c1CCC(c1ccc(O)cc1)C2 (stereo unspecified),inactive,–,–,–,–,–,–,–,–,–,–,–,–,–
COC(=O)c1ccc(CN2CCc3c(sc(NC(=O)c4cc(OCCNC(=N)N)ccc4Cl)c3C#N)C2)cc1.Cl,inactive,8,4.43,32,16,32,4.10,64,64,8,–,–,–,–
N#Cc1c(NC(=O)c2cc(OCc3ccccc3)ccc2Cl)sc2c1CCCC2,–,–,–,–,–,–,–,–,–,–,82,81,–,–
N#Cc1c(NC(=O)c2cccc(OCC3CCCC3)c2)sc2c1CCCC2,–,–,–,–,–,–,–,–,–,–,99,81,–,–
Cl.N#Cc1ccc(CN2CCc3c(sc(NC(=O)c4cc(OCCNC(=N)N)ccc4Cl)c3C#N)C2)cc1,inactive,16,4.21,32,16,32,4.18,256,128,16,–,–,–,–
N#Cc1c(NC(=O)c2cccc(OCCN)c2)sc2c1CCCC2,–,–,–,–,–,–,–,–,–,–,93,98,–,–
N#Cc1c(NC(=O)c2cc(OCCNC(=O)C(F)(F)F)ccc2Cl)sc2c1CCN(Cc1cccc(O)c1)C2,–,> 256,–,> 256,> 256,> 256,–,> 256,> 256,> 256,–,–,56,71
N#Cc1c(NC(=O)c2cccc(OCn3cccn3)c2)sc2c1CCCC2,–,–,–,–,–,–,–,–,–,–,85,89,–,–
Cl.N#Cc1c(NC(=O)c2cc(OCCNC(=N)N)ccc2Cl)sc2c1CCN(Cc1ccccc1)C2,inactive,8,4.26,16,32,16,4.24,32,32,8,–,–,–,–
COc1ccc(CN2CCc3c(sc(NC(=O)c4cc(OCCN)ccc4Cl)c3C#N)C2)cc1,inactive,32,3.90,64,64,64,4.14,128,128,128,–,–,–,–
N#Cc1ccc(COc2ccc(Cl)c(C(=O)Nc3sc4c(c3C#N)CCCC4)c2)cc1,–,–,–,–,–,–,–,–,–,–,97,102,–,–
N#Cc1c(NC(=O)c2cc(OCCN)ccc2Cl)sc2c1CCNC2,–,> 256,–,> 256,> 256,> 256,–,> 256,> 256,> 256,–,–,65,85
N#Cc1c(NC(=O)c2cccc(OCc3ccc(Cl)cc3)c2)sc2c1CCCC2,–,–,–,–,–,–,–,–,–,–,97,102,–,–
